Reference: ChEMBL document CHEMBL1781919, “Synthesis and anticonvulsant properties of 1-(amino-N-arylmethanethio)-3-(1-substituted benzyl-2, 3-dioxoindolin-5-yl) urea derivatives” (Eur J Med Chem, 2011)
Active and inactive are the calls of the source.

Legend:
Mus musculus [1] = assay: Anticonvulsant activity in mouse assessed as protection against electrically-induced seizure at 100 mg/kg, ip after 4 hrs by 6Hz psychomotor seizure test; assay type: functional, organism-based; set-up: dose 100 mg/kg
Method in brief: (§1)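 Mice pretreated by i.p. injection at 100 mg/kg, then challenged through corneal electrodes at 6 Hz, 32 mA for 3 s, which elicits a psychomotor seizure in 97% of animals. Four mice per time point. Score is N/F, the number of animals protected over the number tested. Testing run under the NINDS Anticonvulsant Screening Program.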

Mus musculus [2] = assay: Anticonvulsant activity in mouse assessed as protection against subcutaneous pentylenetetrazole-induced seizures at 100 mg/kg, ip after 4 hrs; assay type: functional, organism-based; set-up: dose 100 mg/kg
Mus musculus [3] = assay: Anticonvulsant activity in mouse assessed as protection against subcutaneous pentylenetetrazole-induced seizures at 300 mg/kg, ip after 0.5 hrs; assay type: functional, organism-based; set-up: dose 300 mg/kg
Mus musculus [4] = assay: Anticonvulsant activity in mouse assessed as protection against subcutaneous pentylenetetrazole-induced seizures at 300 mg/kg, ip after 4 hrs; assay type: functional, organism-based; set-up: dose 300 mg/kg
Mus musculus [5] = assay: Anticonvulsant activity in mouse assessed as protection against maximal electroshock-induced seizures at 300 mg/kg, ip after 0.5 hrs; assay type: functional, organism-based; set-up: dose 300 mg/kg
Method in brief: (§2)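 Mouse Test 1: i.p. dosing at 0.01 mL/g. Sets of one, three and one animals receive 30, 100 and 300 mg/kg respectively, each tested at 0.5 h and 4.0 h. Score is N/F, the number of animals protected over the number tested. Screening performed by NINDS following the ADD program protocol.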

Mus musculus [6] = assay: Neurotoxicity in mouse assessed as electrically-induced clonic seizures at 100 mg/kg, ip after 2 hrs by rotarod test; assay type: toxicity, organism-based; set-up: dose 100 mg/kg, route intraperitoneal; conditions: in vivo
Method in brief: (§3)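 Rotorod toxicity in mice given 100 mg/kg i.p., four per time point, alongside the 6 Hz test. The endpoint is inability to maintain balance on the rotorod. Score is N/F, the number of animals showing toxicity over the number tested.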

Mus musculus [7] = assay: Neurotoxicity in mouse assessed as minimum motor impairment at 30 mg/kg, ip after 4 hrs by rotarod test; assay type: toxicity, organism-based; set-up: dose 30 mg/kg, route intraperitoneal; conditions: in vivo
Method in brief: (§4)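 Rotorod test for minimal motor impairment in mice given 30, 100 or 300 mg/kg i.p. at 0.01 mL/g, using sets of one, three and one animals, at 0.5 h and 4.0 h. Animals are observed at each dose and time. Score is N/F, the number showing toxicity over the number tested.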

Mus musculus [8] = assay: Anticonvulsant activity in mouse assessed as protection against subcutaneous pentylenetetrazole-induced seizures at 30 mg/kg, ip after 0.5 hrs; assay type: functional, organism-based; set-up: dose 30 mg/kg
Mus musculus [9] = assay: Anticonvulsant activity in mouse assessed as protection against electrically-induced seizure at 100 mg/kg, ip after 2 hrs by 6Hz psychomotor seizure test; assay type: functional, organism-based; set-up: dose 100 mg/kg; method in brief: as §1
Mus musculus [10] = assay: Neurotoxicity in mouse assessed as minimum motor impairment at 300 mg/kg, ip after 4 hrs by rotarod test; assay type: toxicity, organism-based; set-up: dose 300 mg/kg, route intraperitoneal; conditions: in vivo; method in brief: as §4
Mus musculus [11] = assay: Neurotoxicity in mouse assessed as electrically-induced clonic seizures at 100 mg/kg, ip after 0.25 hrs by rotarod test; assay type: toxicity, organism-based; set-up: dose 100 mg/kg, route intraperitoneal; conditions: in vivo; method in brief: as §3
[12] = Octanol-phosphate buffer partition coefficient, log P of the compound; assay type: physicochemical
Method in brief: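 Octanol and phosphate buffer partition run at room temperature (29 °C). After separation, the phases are membrane-filtered and drug in the aqueous phase is measured by UV. PC = (Ct − Ca)/Ca, where Ct is total drug concentration and Ca is aqueous-phase concentration.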

Mus musculus [13] = assay: Anticonvulsant activity in mouse assessed as protection against maximal electroshock-induced seizures at 300 mg/kg, ip after 4 hrs; assay type: functional, organism-based; set-up: dose 300 mg/kg; method in brief: as §2
Mus musculus [14] = assay: Neurotoxicity in mouse assessed as minimum motor impairment at 30 mg/kg, ip after 0.5 hrs by rotarod test; assay type: toxicity, organism-based; set-up: dose 30 mg/kg, route intraperitoneal; conditions: in vivo; method in brief: as §4
Mus musculus [15] = assay: Neurotoxicity in mouse assessed as minimum motor impairment at 100 mg/kg, ip after 4 hrs by rotarod test; assay type: toxicity, organism-based; set-up: dose 100 mg/kg, route intraperitoneal; conditions: in vivo; method in brief: as §4
Mus musculus [16] = assay: Anticonvulsant activity in mouse assessed as protection against subcutaneous pentylenetetrazole-induced seizures at 100 mg/kg, ip after 0.5 hrs; assay type: functional, organism-based; set-up: dose 100 mg/kg
Mus musculus [17] = assay: Neurotoxicity in mouse assessed as minimum motor impairment at 300 mg/kg, ip after 0.5 hrs by rotarod test; assay type: toxicity, organism-based; set-up: dose 300 mg/kg, route intraperitoneal; conditions: in vivo; method in brief: as §4
Mus musculus [18] = assay: Anticonvulsant activity in mouse assessed as protection against maximal electroshock-induced seizures at 30 mg/kg, ip after 0.5 hrs; assay type: functional, organism-based; set-up: dose 30 mg/kg; method in brief: as §2
Mus musculus [19] = assay: Neurotoxicity in mouse assessed as electrically-induced clonic seizures at 100 mg/kg, ip after 4 hrs by rotarod test; assay type: toxicity, organism-based; set-up: dose 100 mg/kg, route intraperitoneal; conditions: in vivo; method in brief: as §3
Mus musculus [20] = assay: Neurotoxicity in mouse assessed as minimum motor impairment at 100 mg/kg, ip after 0.5 hrs by rotarod test; assay type: toxicity, organism-based; set-up: dose 100 mg/kg, route intraperitoneal; conditions: in vivo; method in brief: as §4
Mus musculus [21] = assay: Anticonvulsant activity in mouse assessed as protection against subcutaneous pentylenetetrazole-induced seizures at 30 mg/kg, ip after 4 hrs; assay type: functional, organism-based; set-up: dose 30 mg/kg
Mus musculus [22] = assay: Anticonvulsant activity in mouse assessed as protection against electrically-induced seizure at 100 mg/kg, ip after 0.5 hrs by 6Hz psychomotor seizure test; assay type: functional, organism-based; set-up: dose 100 mg/kg; method in brief: as §1
Mus musculus [23] = assay: Anticonvulsant activity in mouse assessed as protection against maximal electroshock-induced seizures at 100 mg/kg, ip after 0.5 hrs; assay type: functional, organism-based; set-up: dose 100 mg/kg; method in brief: as §2
Mus musculus [24] = assay: Neurotoxicity in mouse assessed as electrically-induced clonic seizures at 100 mg/kg, ip after 1 hr by rotarod test; assay type: toxicity, organism-based; set-up: dose 100 mg/kg, route intraperitoneal; conditions: in vivo; method in brief: as §3
Mus musculus [25] = assay: Anticonvulsant activity in mouse assessed as protection against maximal electroshock-induced seizures at 30 mg/kg, ip after 4 hrs; assay type: functional, organism-based; set-up: dose 30 mg/kg; method in brief: as §2
Mus musculus [26] = assay: Anticonvulsant activity in mouse assessed as protection against maximal electroshock-induced seizures at 100 mg/kg, ip after 4 hrs; assay type: functional, organism-based; set-up: dose 100 mg/kg; method in brief: as §2
Mus musculus [27] = assay: Anticonvulsant activity in mouse assessed as protection against electrically-induced seizure at 100 mg/kg, ip after 1 hr by 6Hz psychomotor seizure test; assay type: functional, organism-based; set-up: dose 100 mg/kg; method in brief: as §1
Mus musculus [28] = assay: Neurotoxicity in mouse assessed as electrically-induced clonic seizures at 100 mg/kg, ip after 0.5 hrs by rotarod test; assay type: toxicity, organism-based; set-up: dose 100 mg/kg, route intraperitoneal; conditions: in vivo; method in brief: as §3
Mus musculus [29] = assay: Anticonvulsant activity in mouse assessed as protection against electrically-induced seizure at 100 mg/kg, ip after 0.25 hrs by 6Hz psychomotor seizure test; assay type: functional, organism-based; set-up: dose 100 mg/kg; method in brief: as §1

COc1ccc(NC(=S)NC(=O)Nc2ccc3c(c2)C(=O)C(=O)N3Cc2ccccc2)cc1
inactive: Activity (Mus musculus [1]) | Activity (Mus musculus [2]) | Activity (Mus musculus [4]) | Activity (Mus musculus [8]) | Activity (Mus musculus [9]) | Activity (Mus musculus [16]) | Activity (Mus musculus [18]) | Activity (Mus musculus [21]) | Activity (Mus musculus [23]) | Activity (Mus musculus [25]) | Activity (Mus musculus [26]) | Activity (Mus musculus [27])
Non-toxic: Activity (Mus musculus [6]) | Activity (Mus musculus [7]) | Activity (Mus musculus [10]) | Activity (Mus musculus [11]) | Activity (Mus musculus [14]) | Activity (Mus musculus [15]) | Activity (Mus musculus [17]) | Activity (Mus musculus [19]) | Activity (Mus musculus [20]) | Activity (Mus musculus [24]) | Activity (Mus musculus [28])
2.39: logP [12]
active: Activity (Mus musculus [3]) | Activity (Mus musculus [5]) | Activity (Mus musculus [13]) | Activity (Mus musculus [22]) | Activity (Mus musculus [29])
